In data set [1] the target is T1, Muscarinic acetylcholine receptor M2 (Homo sapiens) (UniProt P08172).
T1 sequence (whole entry): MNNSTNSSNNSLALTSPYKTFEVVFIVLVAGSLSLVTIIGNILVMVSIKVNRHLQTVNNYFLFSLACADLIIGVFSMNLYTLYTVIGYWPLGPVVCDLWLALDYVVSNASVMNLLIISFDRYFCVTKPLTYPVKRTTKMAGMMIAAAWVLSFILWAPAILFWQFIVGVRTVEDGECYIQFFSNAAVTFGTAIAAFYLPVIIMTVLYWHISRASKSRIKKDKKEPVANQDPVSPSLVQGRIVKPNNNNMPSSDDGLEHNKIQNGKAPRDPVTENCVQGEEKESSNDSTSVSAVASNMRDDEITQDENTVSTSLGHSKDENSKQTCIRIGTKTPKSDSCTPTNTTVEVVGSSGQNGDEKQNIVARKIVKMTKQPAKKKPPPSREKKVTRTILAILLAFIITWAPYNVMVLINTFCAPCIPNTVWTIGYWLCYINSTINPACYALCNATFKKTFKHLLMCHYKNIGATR
The experiment in a line: (§1) Displacement of [3H]NMS from human muscarinic acetylcholine receptor M2 expressed in CHOK9 cells after 3 hrs by liquid scintillation counting assay. The class given is cell-based.

For data set [2], the target named is T2, Muscarinic acetylcholine receptor M1 (Homo sapiens, UniProt P11229).
T2 sequence (P11229 whole entry): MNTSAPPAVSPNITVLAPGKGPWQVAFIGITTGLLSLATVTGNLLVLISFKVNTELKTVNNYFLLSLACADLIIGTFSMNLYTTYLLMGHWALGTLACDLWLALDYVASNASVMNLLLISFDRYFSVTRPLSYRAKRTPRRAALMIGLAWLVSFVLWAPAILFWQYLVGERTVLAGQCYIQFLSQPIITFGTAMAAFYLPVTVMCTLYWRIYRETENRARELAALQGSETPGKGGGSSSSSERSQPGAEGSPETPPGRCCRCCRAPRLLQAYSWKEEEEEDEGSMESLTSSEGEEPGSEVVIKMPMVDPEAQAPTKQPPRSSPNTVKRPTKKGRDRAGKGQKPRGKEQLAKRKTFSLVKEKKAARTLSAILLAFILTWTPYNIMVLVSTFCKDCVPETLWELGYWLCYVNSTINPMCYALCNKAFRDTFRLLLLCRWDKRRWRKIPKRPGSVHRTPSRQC
In words: Displacement of [3H]NMS from human muscarinic acetylcholine receptor M1 expressed in CHOK9 cells after 3 hrs by liquid scintillation counting assay. The class given is cell-based. (In a radioligand displacement assay an active substance lowers the binding of a labelled ligand.)

For data set [3], the target named is T3, Muscarinic acetylcholine receptor M2 (Homo sapiens, UniProt P08172).
T3 sequence (P08172 whole entry): T1 sequence (whole entry)
Described as §1. The note with it: read-out: pKi (converted). The class given is cell-based.

Data set [4] concerns the target Muscarinic acetylcholine receptor M3 (Homo sapiens, UniProt P20309). In words: Displacement of [3H]NMS from human muscarinic acetylcholine receptor M3 expressed in CHOK9 cells after 3 hrs by liquid scintillation counting assay. The class given is cell-based.
The target of data set [5] is T4, Muscarinic acetylcholine receptor M4 (Homo sapiens, UniProt P08173).
T4 sequence (P08173 whole entry): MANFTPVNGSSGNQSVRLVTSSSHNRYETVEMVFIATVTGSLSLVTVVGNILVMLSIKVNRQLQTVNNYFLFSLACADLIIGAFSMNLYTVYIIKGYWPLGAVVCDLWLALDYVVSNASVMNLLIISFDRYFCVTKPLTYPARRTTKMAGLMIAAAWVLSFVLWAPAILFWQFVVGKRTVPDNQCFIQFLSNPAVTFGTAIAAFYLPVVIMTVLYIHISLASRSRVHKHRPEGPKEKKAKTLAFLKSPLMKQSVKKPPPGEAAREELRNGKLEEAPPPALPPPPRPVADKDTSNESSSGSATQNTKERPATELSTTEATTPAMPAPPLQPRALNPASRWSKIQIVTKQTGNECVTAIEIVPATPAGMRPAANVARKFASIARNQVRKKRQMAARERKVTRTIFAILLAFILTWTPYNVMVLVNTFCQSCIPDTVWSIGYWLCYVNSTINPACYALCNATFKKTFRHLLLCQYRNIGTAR
The experiment in a line: Displacement of [3H]NMS from human muscarinic acetylcholine receptor M4 expressed in CHOK9 cells after 3 hrs by liquid scintillation counting assay. Format: cell-based.

For data set [6], the target named is T5, Muscarinic acetylcholine receptor M5 (Homo sapiens, UniProt P08912).
T5 sequence (P08912 whole entry): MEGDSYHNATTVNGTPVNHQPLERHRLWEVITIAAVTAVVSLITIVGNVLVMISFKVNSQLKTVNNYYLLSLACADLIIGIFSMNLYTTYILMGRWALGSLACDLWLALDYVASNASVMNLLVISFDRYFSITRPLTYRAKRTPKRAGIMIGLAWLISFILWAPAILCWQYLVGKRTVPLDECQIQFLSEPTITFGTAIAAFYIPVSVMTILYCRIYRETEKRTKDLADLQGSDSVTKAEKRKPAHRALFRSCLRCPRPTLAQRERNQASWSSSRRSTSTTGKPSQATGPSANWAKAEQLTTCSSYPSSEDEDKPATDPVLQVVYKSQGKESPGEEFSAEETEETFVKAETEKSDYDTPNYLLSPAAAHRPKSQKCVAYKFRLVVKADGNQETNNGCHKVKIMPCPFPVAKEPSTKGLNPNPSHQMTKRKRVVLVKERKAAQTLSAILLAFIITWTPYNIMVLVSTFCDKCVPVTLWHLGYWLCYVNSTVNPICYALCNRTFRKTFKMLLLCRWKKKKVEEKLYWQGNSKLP
The experiment in a line: Displacement of [3H]NMS from human muscarinic acetylcholine receptor M5 expressed in CHOK9 cells after 3 hrs by liquid scintillation counting assay. Format: cell-based.

For data set [7], the target named is T1, Muscarinic acetylcholine receptor M2 (Homo sapiens). In words: Binding affinity to human muscarinic acetylcholine receptor M2 expressed in live adherent CHOK9 cells after 2 hrs by liquid scintillation counting assay. The class given is cell-based. The note with it: tested as the 3H-labelled form. Put shortly:
(§2)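 Live adherent CHO-hM2 cells in L15 medium with 1% BSA, 23 ± 1 °C, 2 h incubation. Competition at 2 nM radioligand; additional 4, 8, 15 and 30 nM in W84 experiments. […] Saturation data fitted one-site; competition by four-parameter logistic fits; at least three experiments in triplicate.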

Data set [8] shares this target. The experiment in a line: Binding affinity to human muscarinic acetylcholine receptor M2 expressed in CHOK9 cell homogenate after 2 hrs by liquid scintillation counting assay. As to conditions: tested as the 3H-labelled form. Put shortly: (§3)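 CHO-hM2 cell homogenates (25–30 μg protein/well) in L15 medium with 1% BSA, 23 ± 1 °C, 2 h with tritiated dimeric radioligand. Competition used 0.5 nM radioligand; additional 0.4, 1, 2 and 4 nM in W84 experiments. […] Four-parameter logistic fits; at least three experiments in triplicate.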

Data set [9] in a line: Chemical stability of the compound in PBS buffer at pH 7.4 after 48 hrs by HPLC analysis. Format: physicochemical. The note with it: pH 7.4, 48 h. Put shortly: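 Compound at 100 μM final (from 10 mM stock) in PBS pH 7.4 at 22 ± 1 °C; samples taken at 0, 24 and 48 h, mixed with acetonitrile/1% aq TFA 2:8, analysed by RP-HPLC at 220 nm.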
The target of data set [10] is T1, Muscarinic acetylcholine receptor M2 (Homo sapiens). In words: Binding affinity to human muscarinic acetylcholine receptor M2 expressed in live adherent CHOK9 cells at Kd in presence of 500-fold excess atropine after 2 hrs by liquid scintillation counting assay relative to control. The class given is cell-based. The note with it: tested as the 3H-labelled form. The gist of the method: as §2

The target is the same in data set [11]. In words: Binding affinity to human muscarinic acetylcholine receptor M2 expressed in CHOK9 cell homogenates at Kd in presence of 500-fold excess atropine after 2 hrs by liquid scintillation counting assay relative to control. The note with it: tested as the 3H-labelled form. Put shortly: as §3
Data set [12] shares this target. In words: (§4) Competitive antagonist activity at human muscarinic acetylcholine receptor M2 expressed in HEK293 cells coexpressing HA tagged Galpha-protein qi5 assessed as inhibition of 0.1 uM carbachol-induced IP1 accumulation preincubated for 30 mins followed by carbachol addition measured after 1 hr by HTRF assay. Format: functional, cell-based. Put shortly: (§5)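 HEK-293 transiently cotransfected with human M2R and Gαqi5-HA. Cells preincubated 30 min with antagonist, then carbachol added (final 0.1, 0.3, 1 or 10 μM), 1 h at 37 °C. IP1 detected by HTRF (620/670 nm emission, 330 nm excitation). At least four independent experiments, each in duplicate.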
(TR-FRET usually uses a lanthanide donor and a delayed reading to cut background.)

The target in data set [13] is T3, Muscarinic acetylcholine receptor M2. The data set is described as §4. The class given is functional, cell-based. Put shortly:
as §5

For data set [14], the target named is T1, Muscarinic acetylcholine receptor M2 (Homo sapiens). In words: (§6) Competitive antagonist activity at human muscarinic acetylcholine receptor M2 expressed in HEK293 cells coexpressing HA tagged Galpha-protein qi5 assessed as inhibition of 1 uM carbachol-induced IP1 accumulation preincubated for 30 mins followed by carbachol addition measured after 1 hr by HTRF assay. The class given is functional, cell-based. The gist of the method: as §5

The target in data set [15] is T3, Muscarinic acetylcholine receptor M2. The description is as §6. The class given is functional, cell-based. The gist of the method: as §5
The target of data set [16] is T1, Muscarinic acetylcholine receptor M2 (Homo sapiens). In words: (§7) Competitive antagonist activity at human muscarinic acetylcholine receptor M2 expressed in HEK293 cells coexpressing HA tagged Galpha-protein qi5 assessed as inhibition of 10 uM carbachol-induced IP1 accumulation preincubated for 30 mins followed by carbachol addition measured after 1 hr by HTRF assay. The class given is functional, cell-based. Put shortly: as §5

Data set [17] has as its target T3, Muscarinic acetylcholine receptor M2. The description is as §7. Format: functional, cell-based. The gist of the method: as §5
The target of data set [18] is T1, Muscarinic acetylcholine receptor M2 (Homo sapiens). The experiment in a line: Agonist activity at human muscarinic acetylcholine receptor M2 expressed in HEK293 cells coexpressing HA tagged Galpha-protein qi5 assessed as induction of IP1 accumulation measured after 1 hr by HTRF assay. The class given is functional, cell-based. Put shortly:
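HEK-293 transiently cotransfected with human M2R and Gαqi5-HA, seeded 24 h before assay (10000 cells/well). Compounds in stimulation buffer (1 pM–100 μM final) 1 h at 37 °C; IP1 read by HTRF (620/670 nm, excitation 330 nm) after 60 min with detection reagents at rt. Duplicate, three experiments, carbachol as reference.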

Data set [19] has the same target. In words: Antagonist activity at human muscarinic acetylcholine receptor M2 expressed in HEK293 cells coexpressing HA tagged Galpha-protein qi5 assessed as inhibition of 0.3 uM carbachol-induced IP1 accumulation preincubated for 30 mins followed by carbachol addition measured after 1 hr by HTRF assay. The class given is functional, cell-based. The gist of the method: as §5

Data set [20] has as its target T3, Muscarinic acetylcholine receptor M2. The experiment in a line: Displacement of [3H]UNSW-MK259 from human muscarinic acetylcholine receptor M2 expressed in CHOK9 cells after 3 hrs by liquid scintillation counting assay. The class given is cell-based.
Data set [21] shares this target. In words: Displacement of [3H]UR-AP060 from human muscarinic acetylcholine receptor M2 expressed in CHOK9 cell homogenate after 3 hrs by liquid scintillation counting assay.
Data set [22] concerns the target T1, Muscarinic acetylcholine receptor M2 (Homo sapiens). The experiment in a line: Binding affinity to human muscarinic acetylcholine receptor M2 expressed in CHOK9 cells assessed as association rate constant incubated up to 140 mins by liquid scintillation counting assay. Format: cell-based. As to conditions: tested as the 3H-labelled form.
For data set [23] the target is unchanged. In words: Binding affinity to human muscarinic acetylcholine receptor M2 expressed in CHOK9 cells assessed as dissociation rate constant after 105 mins by liquid scintillation counting assay. The class given is cell-based. The note with it: tested as the 3H-labelled form.
For data set [24] the target is unchanged. In words: Binding affinity to human muscarinic acetylcholine receptor M2 expressed in CHOK9 cells assessed as dissociation half life after 105 mins by liquid scintillation counting assay. The class given is cell-based. As to conditions: tested as the 3H-labelled form.

The results in this text go back to ChEMBL document CHEMBL4049434, “Radiolabeled Dibenzodiazepinone-Type Antagonists Give Evidence of Dualsteric Binding at the M2 Muscarinic Acetylcholine Receptor” (J Med Chem, 2017).

Activity calls are given as the source filed them. No cut-off for these calls is given here.

One may read the IC50 as the concentration at which inhibition is half-maximal. What is called pKb is the Kb on a negative log10 scale, so that one unit is a factor of ten.

Sequence of Muscarinic acetylcholine receptor M3 (P20309 whole entry): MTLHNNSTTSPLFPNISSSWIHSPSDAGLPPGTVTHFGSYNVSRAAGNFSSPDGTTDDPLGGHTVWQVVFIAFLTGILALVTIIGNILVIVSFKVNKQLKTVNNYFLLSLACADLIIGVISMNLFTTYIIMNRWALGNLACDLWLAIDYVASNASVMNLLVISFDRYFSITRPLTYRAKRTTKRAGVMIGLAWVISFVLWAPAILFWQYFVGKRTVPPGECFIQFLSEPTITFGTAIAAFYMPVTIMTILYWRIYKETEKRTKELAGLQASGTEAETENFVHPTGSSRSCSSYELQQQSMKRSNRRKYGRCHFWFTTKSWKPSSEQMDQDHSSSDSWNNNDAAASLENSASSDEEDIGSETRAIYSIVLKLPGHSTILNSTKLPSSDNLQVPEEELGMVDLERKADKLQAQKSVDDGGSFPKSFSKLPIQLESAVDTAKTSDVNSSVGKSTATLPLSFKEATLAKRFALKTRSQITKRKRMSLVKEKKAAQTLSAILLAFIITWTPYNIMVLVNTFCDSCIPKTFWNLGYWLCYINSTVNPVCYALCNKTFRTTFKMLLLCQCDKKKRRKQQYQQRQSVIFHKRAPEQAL

Turning to `O=C1Nc2ccccc2N(C(=O)CN2CCN(CC(=O)N3c4ccccc4NC(=O)c4ccccc43)CC2)c2ccccc21`, the inhibition entry in data set [1] was “Active”.

For `CCC(=O)NC1CN(CCCCC2CCN(CC(=O)N3c4ccccc4NC(=O)c4ccccc43)CC2)CCN(CCCCC2CCN(CC(=O)N3c4ccccc4NC(=O)c4ccccc43)CC2)C1.O=C(O)C(F)(F)F.O=C(O)C(F)(F)F.O=C(O)C(F)(F)F.O=C(O)C(F)(F)F`, the Ki is 7.08 nM in data set [2]; 0.708 nM in data set [3]; 200 nM in [4]; 3.63 nM in data set [5]; 77.6 nM in data set [6]. The Bmax (disintegrations/minute) in data set [7] came to 3800; in [8], 4900. In addition, in [9], the Stability result was “Stable”. Further, the values for the Activity in data set [10] and in data set [11] were greater than 60% and less than 15%, respectively.

In the case of `CCC(=O)NCCNC(=O)CCc1cn(CCCCC2CCN(CC(=O)N3c4ccccc4NC(=O)c4ccccc43)CC2)cn1`, the Ki in [3] was 0.759 nM; in [20], 1.1 nM; in data set [21], 10.2 nM. Besides, the inhibition result in [12], in data set [14], in data set [16] and in [19] was “Dose-dependent effect” in each case. In addition, the results for the IC50 in [13], in data set [15] and in [17] were 33.9 nM, 85.1 nM and 355 nM, respectively. Moreover, the result in data set [18] was inactive. In data set [19], the pKb stood at 7.53. This molecule returned a Bmax (disintegrations/minute) in data set [7] of 780. Besides, the values for the K in data set [22] and in [23] were 217000 M⁻¹ s⁻¹ and 0.0091 min⁻¹, respectively. The T1/2 in data set [24] stood at 1.18 h. For the same molecule, in data set [9], the Stability entry is listed as “Stable”. Also, the Activity in data set [10] was less than 5%.
